Measured values: ChEMBL document CHEMBL2406990, “Guanidine alkaloids from Plumbago zeylanica” (J Nat Prod, 2013)

Assays:
PANC-1 = assay: Cytotoxicity against human PANC1 cells after 72 hrs by SRB assay; type: functional, cell-based; conditions: PANC-1, 72 h
Outline: (§1)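 Cells seeded and left 24 h, then exposed to serial dilutions of compound (top concentration 100 μM). Incubation 72 h at 37 °C in humidified 5% CO2. Fixed with 10% trichloroacetic acid (4 °C, 1 h), water-washed, dried, stained 15 min with 0.4% SRB in 1% acetic acid. Unbound dye removed with 1% acetic acid, bound dye taken up in 10 mM Tris base, A510 read. Triplicate, IC50.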

MDA-MB-231 = assay: Cytotoxicity against human MDA-MB-231 cells after 72 hrs by SRB assay; type: functional, cell-based; conditions: MDA-MB-231, 72 h; outline: as §1

Row | SMILES | IC50 (PANC-1) [µM] | IC50 (MDA-MB-231) [µM]
1 | CC(=O)O[C@H]1C(=O)[C@@]2(C)[C@H]([C@H](OC(=O)c3ccccc3)[C@]3(O)C[C@H](OC(=O)[C@H](O)[C@@H](NC(=O)c4ccccc4)c4ccccc4)C(C)=C1C3(C)C)[C@]1(OC(C)=O)CO[C@@H]1C[C@@H]2O [PACLITAXEL] | < 1 | < 1
2 | CC(C)=C[C@@H]1C[C@@H](C(=O)O)[C@@H]2CNC(=N)N12 | > 10 | > 10
3 | CC(C)=CCC[C@@H](C(=O)O)[C@@H]1CN(CC(O)CCO[C@H]2OC[C@@H](O)[C@H](O)[C@H]2O)C(=N)N1 (stereo partly drawn) | > 10 | > 10
4 | CC1=C[C@@H](C[C@@H](C(=O)O)[C@@H]2CN(CC(O)CCO[C@H]3OC[C@@H](O)[C@H](O)[C@H]3O)C(=N)N2)OC1=O (stereo partly drawn) | > 10 | > 10
5 | CC(C)(O)CCC[C@@H](C(=O)O)[C@@H]1CNC(=N)N1 | > 10 | > 10
6 | C/C(=C\CC[C@@H](C(=O)O)[C@@H]1CN(CC(O)CCO[C@H]2OC[C@@H](O)[C@H](O)[C@H]2O)C(=N)N1)CO (stereo partly drawn) | > 10 | > 10
7 | CC(C)=CCC[C@@H](C(=O)O)[C@@H]1CNC(=N)N1 | > 10 | > 10
8 | CC(C)=C[C@@H]1C[C@@H](C(=O)O)[C@@H]2CN(CC(O)CCO[C@H]3OC[C@@H](O)[C@H](O)[C@H]3O)C(=N)N12 (stereo partly drawn) | > 10 | > 10
9 | CC(C)=CCC[C@@H](C(=O)O)[C@@H]1CN(CC(O)CCO)C(=N)N1 (stereo partly drawn) | > 10 | > 10
10 | C/C(=C\CC[C@@H](C(=O)O)[C@@H]1CNC(=N)N1)CO | > 10 | > 10
11 | C/C(=C\CC[C@@H](C(=O)O)[C@@H]1CN(CC(O)CCO)C(=N)N1)CO (stereo partly drawn) | > 10 | > 10
12 | CC1=C[C@@H](C[C@@H](C(=O)O)[C@@H]2CN(CC(O)CCO)C(=N)N2)OC1=O (stereo partly drawn) | > 10 | > 10
13 | CC1=C[C@@H](C[C@@H](C(=O)O)[C@@H]2CNC(=N)N2)OC1=O | > 10 | > 10
14 | CC(C)=C[C@@H]1C[C@@H](C(=O)O)[C@@H]2CN(CC(O)CCO)C(=N)N12 (stereo partly drawn) | > 10 | > 10
